This passage reports IC50 results from ChEMBL document CHEMBL4330163, “Veluflavanones A-P, Cytotoxic Geranylated Flavanones from Dalbergia velutina Stems” (J Nat Prod, 2019).

What all share (assay type): functional, cell-based
One assay deals with HeLa S3. Kind of assay: Cytotoxicity against human HeLaS3 cells by MTT assay. In a few lines:
(§1)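 Modified MTT colorimetric assay on five human cancer lines (KB epidermoid, HeLa S3 cervical, MCF-7 breast, Hep G2 hepatocellular, HT-29 colon adenocarcinoma). Doxorubicin was run as positive control.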
In general terms: Formazan colour is commonly taken as a measure of viable cells.

For a further assay, the system named is HT-29. The assay can be described thus: Cytotoxicity against human HT-29 cells by MTT assay. In a few lines:
as §1

The next assay concerns MCF7. Kind of assay: Cytotoxicity against human MCF7 cells by MTT assay. In a few lines:
as §1

The subject of another assay is HepG2. The assay can be described thus: Cytotoxicity against human HepG2 cells by MTT assay. In a few lines: as §1
A further assay relates to KB. Kind of assay: Cytotoxicity against human KB cells by MTT assay. The gist of the method: as §1

For orientation: pIC50 means the negative decadic logarithm of the IC50, by convention in mol/L.

pIC50: −log10 of the molar value. Bounds are passed on as bounds.

As to `CC1=CCC(O)C(C)(C)C1Cc1c(O)ccc2c1O[C@H](c1ccc(O)cc1)CC2=O` (stereo not given in full), the pIC50 in the assay on HeLa S3, in the assay on HT-29, with MCF7, in the assay on HepG2 and with KB was less than 5.00 throughout.

With `CC(C)=CCCC1(C)CCc2c(cc(O)c3c2O[C@H](c2ccc(O)cc2)CC3=O)O1` (stereo not given in full), the negative-log IC50 (pIC50) was 5.00 with HeLa S3; less than 5.00 in the assay on HT-29; less than 5.00 in the assay on MCF7; less than 5.00 with HepG2; less than 5.00 with KB.

`C/C(=C\Cc1c(O)ccc2c1O[C@H](c1ccc(O)cc1)CC2=O)C/C=C/C(C)(C)O`: the pIC50 in the assay on HeLa S3, in the assay on HT-29, with MCF7, in the assay with HepG2 and in the assay with KB was less than 5.00 each time.

Regarding `CC1(CCC(O)C(C)(C)O)CCc2c(ccc3c2O[C@H](c2ccc(O)cc2)CC3=O)O1` (stereo not given in full), the pIC50 with HeLa S3, with HT-29, with MCF7, in the assay with HepG2 and in the assay on KB was less than 5.00 throughout.

`COC(C)(C)/C=C/C/C(C)=C/Cc1c(O)ccc2c1O[C@H](c1ccc(O)cc1)CC2=O`: the pIC50 with HeLa S3, with HT-29, with MCF7, in the assay with HepG2 and with KB was less than 5.00 in each case.

For `CC(C)=CCCC1(C)Oc2ccc3c(c2CC1O)O[C@H](c1ccc(O)cc1)CC3=O` (stereo not given in full), the pIC50 in the assay with HeLa S3, with HT-29, in the assay with MCF7, with HepG2 and with KB was less than 5.00 throughout.

For the molecule `COC(C)(C)/C=C/CC1(C)CCc2c(ccc3c2O[C@H](c2ccc(O)cc2)CC3=O)O1` (stereo not given in full), the pIC50 is 5.07 in the assay with HeLa S3; less than 5.00 in the assay with HT-29; less than 5.00 with MCF7; less than 5.00 in the assay with HepG2; less than 5.00 with KB.

In the case of `C=C(C)C(O)CCC1(C)CCc2c(ccc3c2O[C@H](c2ccc(O)cc2)CC3=O)O1` (stereo not given in full), the pIC50 with HeLa S3, with HT-29, with MCF7, with HepG2 and in the assay on KB was less than 5.00 each time.

Take `C=C(CCC=C(C)C)C(O)Cc1c(O)ccc2c1O[C@H](c1ccc(O)cc1)CC2=O` (stereo not given in full): the pIC50 in the assay with HeLa S3, in the assay on HT-29, in the assay with MCF7, in the assay on HepG2 and with KB was less than 5.00 each time.

In the case of `CC(C)=CCCC1(C)CCc2c(ccc3c2O[C@H](c2ccc(O)cc2)CC3=O)O1` (stereo not given in full), the negative-log IC50 (pIC50) in the assay on HeLa S3 is 5.09; in the assay with HT-29, less than 5.00; with MCF7, 5.00; with HepG2, less than 5.00; in the assay on KB it was 5.00.

On to `COC(C=C(C)C)C/C(C)=C/Cc1c(O)ccc2c1O[C@H](c1ccc(O)cc1)CC2=O` (stereo not given in full), for which the negative-log IC50 (pIC50) with HeLa S3, in the assay on HT-29, in the assay on MCF7, with HepG2 and with KB was less than 5.00 throughout.

Turning to `CC(C)(O)/C=C/CC1(C)CCc2c(ccc3c2O[C@H](c2ccc(O)cc2)CC3=O)O1` (stereo not given in full), the pIC50 in the assay on HeLa S3 was 5.18; with HT-29 it was less than 5.00; in the assay on MCF7, less than 5.00; in the assay with HepG2, less than 5.00; in the assay on KB, less than 5.00.

Regarding `CC(C)=CCCC(C)(O)C1Cc2c(ccc3c2O[C@H](c2ccc(O)cc2)CC3=O)O1` (stereo not given in full), the pIC50 in the assay with HeLa S3, with HT-29, in the assay with MCF7, in the assay on HepG2 and in the assay on KB was less than 5.00 in each case.

On to `CC1(CCC2OC2(C)C)CCc2c(ccc3c2O[C@H](c2ccc(O)cc2)CC3=O)O1` (stereo not given in full), for which the pIC50 with HeLa S3 is 5.08; in the assay with HT-29, less than 5.00; in the assay on MCF7, less than 5.00; with HepG2, less than 5.00; in the assay on KB, less than 5.00.

`COc1cccc2c1C(=O)c1c(O)c3c(c(O)c1C2=O)C[C@@](O)(C(=O)CO)C[C@@H]3O[C@H]1C[C@H](N)[C@H](O)[C@H](C)O1` [DOXORUBICIN]: the pIC50 in the assay with HeLa S3 is 7.52; in the assay on HT-29, 6.47; with MCF7 it was 6.21; with HepG2, 5.97; with KB, 6.89.

Take `C=C(C)C(O)CC/C(C)=C/Cc1c(O)ccc2c1O[C@H](c1ccc(O)cc1)CC2=O` (stereo not given in full): the pIC50 in the assay with HeLa S3, in the assay with HT-29, with MCF7, in the assay on HepG2 and in the assay on KB was less than 5.00 in each case.

For `C=C(C)/C=C/CC1(C)CCc2c(ccc3c2O[C@H](c2ccc(O)cc2)CC3=O)O1` (stereo not given in full), the pIC50 with HeLa S3, in the assay with HT-29, in the assay with MCF7, with HepG2 and with KB was less than 5.00 each time.

As for `CC(C)=CCC/C(C)=C/Cc1c(O)ccc2c1O[C@H](c1ccc(O)cc1)CC2=O`, the pIC50 in the assay with HeLa S3, with HT-29, with MCF7, in the assay with HepG2 and in the assay with KB was less than 5.00 throughout.
